Experimental data from different studies.
Protocols differ between the studies behind these lines.
Target: Tyrosine-protein kinase CSK (CSK, Homo sapiens, UniProt P41240)

SMILES	test	setting	measurement	result
Cc1cc(O)c(-c2ccc([C@@H](C)CN(C)C)cc2)c2c1[nH]c(=O)c1sccc12	enzyme activity, inhibitor	0.1 µM, lysate	inhibition	2.59%
C#Cc1cc(-c2cc(Nc3nc(N[C@@H](C)c4ccc(F)cn4)ncc3Cl)n[nH]2)ccc1C=O	enzyme activity, inhibitor	0.2 µM	inhibition	14%
C1=C/COCc2cc(ccc2OCCN2CCCC2)Nc2nccc(n2)-c2cccc(c2)COC/1	cell-free assay	0.1 µM	remaining signal	88%
CN1CCN(C(=O)c2ccc(NC(=O)Nc3ccc(N(C)c4ccnc(Nc5ccc(CS(C)(=O)=O)cc5)n4)cc3)cc2)CC1	binding, competition with immobilised ligand	1 µM	remaining binding	62%
CO[C@@H]1[C@H](N(C)C(=O)c2ccccc2)C[C@H]2O[C@]1(C)n1c3ccccc3c3c4c(c5c6ccccc6n2c5c31)C(=O)NC4	enzyme activity, inhibitor	1 µM	inhibition	0%
Cc1ccc(NC(=O)c2ccnc(C(F)(F)F)c2)cc1-c1cc(OCCO)nc(N2CCOCC2)c1	binding, competition with immobilised ligand	1 µM	remaining binding	95%
CC#CC(=O)N1CCC[C@H]1c1nc(-c2ccc(C(=O)Nc3ccccn3)cc2)c2c(N)nccn12	enzyme activity, inhibitor	1 µM	inhibition	32%
COc1ccc2oc(-c3ccc4nc(N)oc4c3)c/c(=N\c3ccccc3NC(=O)CCN)c2c1	cell-free assay	1 µM	remaining signal	119%
CCCCC(=O)Nc1ccc(-c2ccc3ncn(CCC)c(=O)c3c2)cn1	binding, competition with immobilised ligand	0.5 µM	remaining binding	94%
